Key:
[1] = molecular target: T1, ATP-dependent translocase ABCB1 (Homo sapiens, UniProt P08183); test: Inhibition of MDR1-mediated rhodamine 123 uptake expressed in mouse L5178Y cells assessed as fluorescence activity ratio at 60 ug/mL after 10 mins by flow cytometry relative to parent cells; assay type: cell-based; conditions: in the assay text read “60 uM” for “60 ug/mL”
How it was run: (§1)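 Mouse L5178Y cells, parental and human MDR1-transfected (kept with 60 ng/mL colchicine), were held at 2 × 10^6/mL in serum-free McCoy's 5A and given compound (2, 6, 20, 60 μM) for 10 min at room temperature. […] Rhodamine-123 (5.2 μM final) followed for 20 min at 37 °C; cells were washed twice into PBS. FL-1 of 10 000 cells was read by flow cytometry. FAR = treated/untreated MDR versus PAR.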

[2] = molecular target: T1, ATP-dependent translocase ABCB1; test: Inhibition of MDR1-mediated rhodamine 123 uptake expressed in human COLO320 cells assessed as fluorescence activity ratio at 2 ug/mL after 10 mins by flow cytometry relative to parent cells; assay type: cell-based; conditions: in the assay text read “2 uM” for “2 ug/mL”
How it was run: (§2)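 COLO 320 MDR cells (and COLO 205) were held at 1 × 10^6/mL in serum-free RPMI 1640 and given compound (2 or 20 μM) for 10 min at room temperature. […] Rhodamine-123 (5.2 μM final) followed for 20 min at 37 °C; cells were washed twice into PBS. FL-1 of 10 000 cells was read by flow cytometry. FAR was calculated from treated/untreated resistant versus sensitive cells.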

[3] = molecular target: T1, ATP-dependent translocase ABCB1; test: Inhibition of MDR1-mediated rhodamine 123 uptake expressed in mouse L5178Y cells assessed as fluorescence activity ratio at 6 uM after 10 mins by flow cytometry relative to parent cells
[4] = molecular target: T1, ATP-dependent translocase ABCB1; test: Inhibition of MDR1-mediated rhodamine 123 uptake expressed in mouse L5178Y cells assessed as fluorescence activity ratio at 20 ug/mL after 10 mins by flow cytometry relative to parent cells; assay type: cell-based; conditions: in the assay text read “20 uM” for “20 ug/mL”; how it was run: as §1
COLO 320 [5] = test: Induction of apoptosis in human COLO320 cells preincubated assessed as early apoptosis at 20 uM for 40 mins measured after 24 hrs using annexin V/propidium iodide staining by flow cytometry; assay type: functional
How it was run: (§3)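 COLO 320 MDR cells at 2 × 10^5/mL were exposed to agent for 40 min at 37 °C, with 1% DMSO as solvent control. Cells were then washed twice in PBS and cultured overnight at 37 °C, 5% CO2. After 24 h, supernatant and trypsin-detached cells were pooled and centrifuged. Staining used an annexin V-FITC/propidium iodide kit (rapid protocol), read immediately by flow cytometry.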

[6] = Induction of cell death in human COLO320 cells preincubated at 20 uM for 40 mins measured after 24 hrs using annexin V/propidium iodide staining by flow cytometry; assay type: functional, COLO 320
How it was run: (§4)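 COLO 320 MDR cells in RPMI 1640 with 10% FBS, at 2 × 10^5/mL, were exposed for 40 min at 37 °C, with 1% DMSO as the solvent control. Cells were washed twice in PBS, then kept in medium overnight at 37 °C, 5% CO2. After 24 h, supernatant and trypsin-detached cells were pelleted and resuspended in PBS. Annexin V-FITC/PI quadrants were read by flow cytometry.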

COLO 320 [7] = test: Induction of apoptosis in human COLO320 cells preincubated assessed as late apoptosis at 20 uM for 40 mins measured after 24 hrs using annexin V/propidium iodide staining by flow cytometry; assay type: functional; how it was run: as §3
[8] = molecular target: T1, ATP-dependent translocase ABCB1; test: Inhibition of MDR1-mediated rhodamine 123 uptake expressed in mouse L5178Y cells assessed as fluorescence activity ratio at 2 ug/mL after 10 mins by flow cytometry relative to parent cells; assay type: cell-based; conditions: in the assay text read “2 uM” for “2 ug/mL”; how it was run: as §1
[9] = molecular target: T1, ATP-dependent translocase ABCB1; test: Inhibition of MDR1-mediated rhodamine 123 uptake expressed in human COLO320 cells assessed as fluorescence activity ratio at 20 ug/mL after 10 mins by flow cytometry relative to parent cells; assay type: cell-based; conditions: in the assay text read “20 uM” for “20 ug/mL”; how it was run: as §2
COLO 320 [10] = test: Induction of apoptosis in human COLO320 cells preincubated assessed as early apoptosis at 200 uM for 40 mins measured after 24 hrs using annexin V/propidium iodide staining by flow cytometry; assay type: functional; how it was run: as §3
COLO 320 [11] = test: Induction of apoptosis in human COLO320 cells preincubated assessed as late apoptosis at 200 uM for 40 mins measured after 24 hrs using annexin V/propidium iodide staining by flow cytometry; assay type: functional; how it was run: as §3
[12] = Induction of cell death in human COLO320 cells preincubated at 200 uM for 40 mins measured after 24 hrs using annexin V/propidium iodide staining by flow cytometry; assay type: functional, COLO 320; how it was run: as §4
[13] = molecular target: T1, ATP-dependent translocase ABCB1; test: Inhibition of MDR1-mediated rhodamine 123 uptake expressed in mouse L5178Y cells assessed as fluorescence activity ratio at 2 uM after 10 mins by flow cytometry relative to parent cells
[14] = molecular target: T1, ATP-dependent translocase ABCB1; test: Inhibition of MDR1-mediated rhodamine 123 uptake expressed in human COLO320 cells assessed as fluorescence activity ratio at 2 uM after 10 mins by flow cytometry relative to parent cells

T1 sequence (P08183 whole entry): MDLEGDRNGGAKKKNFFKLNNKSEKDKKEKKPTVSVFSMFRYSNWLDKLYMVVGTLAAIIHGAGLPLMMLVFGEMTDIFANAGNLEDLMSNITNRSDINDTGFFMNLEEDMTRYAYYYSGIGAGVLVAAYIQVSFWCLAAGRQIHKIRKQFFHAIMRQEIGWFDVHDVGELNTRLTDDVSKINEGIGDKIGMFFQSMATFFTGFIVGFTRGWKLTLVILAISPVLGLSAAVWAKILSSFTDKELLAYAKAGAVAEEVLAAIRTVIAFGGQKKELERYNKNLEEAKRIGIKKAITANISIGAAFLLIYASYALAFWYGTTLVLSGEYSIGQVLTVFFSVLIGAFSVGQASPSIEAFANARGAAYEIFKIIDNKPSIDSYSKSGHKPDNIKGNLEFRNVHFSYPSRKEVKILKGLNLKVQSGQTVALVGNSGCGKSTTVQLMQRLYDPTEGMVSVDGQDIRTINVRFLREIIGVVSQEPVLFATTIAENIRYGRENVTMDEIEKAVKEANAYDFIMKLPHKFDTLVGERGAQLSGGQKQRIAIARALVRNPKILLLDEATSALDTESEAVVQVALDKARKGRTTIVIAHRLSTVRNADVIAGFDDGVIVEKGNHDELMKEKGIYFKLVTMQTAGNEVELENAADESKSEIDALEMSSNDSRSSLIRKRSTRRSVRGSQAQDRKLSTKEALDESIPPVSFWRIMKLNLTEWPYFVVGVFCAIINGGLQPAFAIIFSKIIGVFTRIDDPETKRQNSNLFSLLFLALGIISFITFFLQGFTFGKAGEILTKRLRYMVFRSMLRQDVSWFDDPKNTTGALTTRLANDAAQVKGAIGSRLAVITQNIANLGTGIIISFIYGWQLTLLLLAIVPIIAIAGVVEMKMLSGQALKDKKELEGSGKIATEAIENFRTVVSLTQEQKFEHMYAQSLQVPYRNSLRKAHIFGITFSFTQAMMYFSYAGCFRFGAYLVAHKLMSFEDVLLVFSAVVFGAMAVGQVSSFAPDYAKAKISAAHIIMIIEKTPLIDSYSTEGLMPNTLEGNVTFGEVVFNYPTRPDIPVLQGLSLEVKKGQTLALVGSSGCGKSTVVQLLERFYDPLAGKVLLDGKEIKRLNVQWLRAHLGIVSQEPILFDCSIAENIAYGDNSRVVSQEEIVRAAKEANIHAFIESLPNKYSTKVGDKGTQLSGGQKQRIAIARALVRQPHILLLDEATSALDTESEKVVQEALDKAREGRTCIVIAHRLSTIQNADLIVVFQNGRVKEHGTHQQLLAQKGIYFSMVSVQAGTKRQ

CC(=O)O[C@H]1[C@H](OC(C)=O)/C(C)=C\[C@H]2[C@@H](OC(=O)c3ccccc3)[C@@H](C)C[C@]2(O)[C@@H](OC(C)=O)[C@@H](C)/C=C/C(C)(C)[C@@H]1OC(C)=O (relative stereo) [EUPHOMELLIFERENE B]
Ratio [1]: 36.1 | Ratio [2]: 0.8 | Ratio [3]: 1.4 | Ratio [4]: 1.6 | Activity (COLO 320 [5]): 3% | Activity [6]: 1.11% | Activity (COLO 320 [7]): 4.93% | Ratio [8]: 1.1 | Ratio [9]: 2.8

c1ccc2c(c1)Nc1c(ccc3ccccc13)S2
Activity (COLO 320 [10]): 17.55% | Activity (COLO 320 [11]): 58.56% | Activity [12]: 3.24%

CC(=O)O[C@@H]1[C@@H](OC(C)=O)C(C)(C)/C=C/[C@H](C)C(=O)[C@@]2(OC(C)=O)C[C@@H](C)[C@H](OC(=O)c3ccccc3)/C2=C/[C@](C)(O)[C@H]1OC(C)=O
Ratio [1]: 43.4 | Ratio [2]: 0.7 | Ratio [3]: 1.4 | Ratio [4]: 10.1 | Activity (COLO 320 [5]): 4.4% | Activity [6]: 0.9% | Activity (COLO 320 [7]): 4.6% | Ratio [8]: 0.9 | Ratio [9]: 3

CC(=O)O[C@H]1[C@H](OC(C)=O)/C(C)=C\[C@H]2[C@@H](OC(=O)c3ccccc3)[C@@H](C)C[C@]2(OC(C)=O)[C@@H](OC(C)=O)[C@@H](C)/C=C/C(C)(C)[C@@H]1OC(C)=O (relative stereo) [EUPHOMELLIFERENE A]
Ratio [1]: 82.2 | Ratio [13]: 1.2 | Ratio [3]: 12.4 | Ratio [4]: 23.1 | Activity (COLO 320 [5]): 5.39% | Activity [6]: 1.11% | Ratio [14]: 2 | Activity (COLO 320 [7]): 7.7% | Ratio [9]: 5.5

CC(=O)O[C@H]1[C@H](OC(C)=O)/C(C)=C\[C@H]2[C@@H](OC(=O)c3ccccc3)[C@H](C)C[C@]2(O)C(=O)[C@@H](C)/C=C/C(C)(C)[C@@H]1OC(C)=O (relative stereo) [EUPHOMELLIFERINE]
Ratio [1]: 72.9 | Ratio [2]: 1.1 | Ratio [3]: 2.9 | Ratio [4]: 12.1 | Activity (COLO 320 [5]): 6.72% | Activity [6]: 0.74% | Activity (COLO 320 [7]): 4.97% | Ratio [8]: 1.1 | Ratio [9]: 5.1
